Screening results: PubChem, several laboratories
PAFAH2 FP inh – PAFAH2 enzyme inhibitors, primary screen, biochemical, fluorescence polarization, human | 0.99% of 340,000 active | Platelet-activating factor acetylhydrolase 2, cytoplasmic (Homo sapiens), Q99487 | inhibition, % at 3.39 µM | recombinant PAFAH2, FP-rhodamine activity probe;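 active = inhibition above the mean over all tested compounds plus 3 SD, cut at about 30% in these data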;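 also: inhibitors block probe labeling of enzyme so polarization drops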
PAFAH1B3 FP inh – PAFAH1B3 enzyme inhibitors, primary screen, biochemical, fluorescence polarization, human. AID 492972, 2010. recombinant PAFAH1B3, FP-rhodamine probe. 0.28% of 340,000 active. inhibition, % at 3.39 µM. Platelet-activating factor acetylhydrolase IB subunit alpha1 (Homo sapiens), Q15102;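 active = inhibition above the screen-wide average of all tested compounds plus 3 SD, cut at about 25% in these data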
pPAFAH FP inh – pPAFAH enzyme inhibitors, primary screen, biochemical, fluorescence polarization, human. Platelet-activating factor acetylhydrolase (Homo sapiens), Q13093. recombinant pPAFAH, FP-rhodamine probe fluorescence polarization. inhibition, % at 3.39 µM. 1.5% of 330,000 active;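 active = inhibition above the mean inhibition across the screen plus 3 SD, cut at about 25% in these data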;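 also: inhibitors block binding of the rhodamine activity-based probe so polarization drops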
Apaf1 inhib – inhibitors of human Apaf-1 apoptosome, primary screen, biochemical, DEVD-Rh110 fluorescence, uHTS | Apoptotic protease-activating factor 1 (Homo sapiens), O14727 | reconstituted apoptosome caspase-3 activity | inhibition, % at 20 µM | 0.71% of 330,000 active | AID 489030, 2010; active = inhibition of at least 40% at 20 µM
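Assay system: Apoptosome proteins | Medium: pH 7.5 Hepes buffer with CHAPS, BSA, DTT | Also added: Cytochrome c and DEVD-Rh110 substrate | Times: 30 min plus 50 min, RT | Detection: Rhodamine 110 fluorescence at Ex 480/Em 540 nm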
PAFAH1B2 inh – PAFAH1B2 enzyme inhibitors, primary screen, biochemical, fluorescence polarization, human. Platelet-activating factor acetylhydrolase IB subunit alpha2 (Homo sapiens), P68402. recombinant PAFAH1B2, FP-rhodamine activity probe. inhibition, % at 3.39 µM. 1.2% of 340,000 active. AID 492953, 2010;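 active = inhibition above the mean of all tested compounds plus 3 SD, cut at about 24% in these data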
Large screens that a line does not name were inactive. In the library only some 3.1% were active in any assay of this set; here they are far more common.

COC[C@]12CN(C)C3C4[C@H](OC)[C@H]1C3([C@@H](OC)C[C@H]2O)[C@@H]1C[C@@]2(O)[C@H](OC(=O)c3ccccc3)[C@@H]1[C@]4(OC(C)=O)[C@@H](O)[C@@H]2OC	none (no result: PAFAH2 FP inh, PAFAH1B3 FP inh, PAFAH1B2 inh)
O=C1NC(=O)C(Nc2ccccc2)C(=O)N1	none (no result: pPAFAH FP inh, Apaf1 inhib)
Cc1cccc(N2C(=O)/C(=C/c3ccc(N4CCN(C)CC4)o3)C(=O)NC2=S)c1C	none
Cc1cc(OCC(=O)NC(Cc2ccc(Cl)cc2)C(=O)O)c2c3c(c(=O)oc2c1)CCCC3 (stereo not drawn)	PAFAH1B2 inh 30
O=C(O)CCCc1ccc(N(CCCl)CCCl)cc1	none
O=C(O)c1ccc2c(c1)C1C(Cl)C(Sc3ccccc3[N+](=O)[O-])CC1C(c1cccc([N+](=O)[O-])c1)N2 (stereo not drawn)	PAFAH2 FP inh 52, PAFAH1B3 FP inh 41 (no result: pPAFAH FP inh, Apaf1 inhib)
CN(C)[C@@H]1C(=O)C(C(N)=O)=C(O)[C@@]2(O)C(=O)C3=C(O)c4c(O)ccc(Cl)c4[C@@](C)(O)C3C[C@@H]12 (stereo partly drawn)	none (no result: pPAFAH FP inh, Apaf1 inhib)
Cn1ncnc2c(=O)n(C)c(=O)nc1-2	PAFAH2 FP inh 59, PAFAH1B3 FP inh 75, Apaf1 inhib 99, PAFAH1B2 inh 51
O=P(O)(Oc1ccccc1)OC(c1ccccc1)C(F)(F)C(F)(F)F (stereo not drawn)	PAFAH1B2 inh 77
COC(=O)C1=C(c2ccc(F)cc2F)C[C@@H]2CC[C@H]1N2C(=O)N1CCCCC1	none
Cc1ccccc1N1C(=O)/C(=C/c2ccco2)C(=O)NC1=S	pPAFAH FP inh 91 (no result: PAFAH2 FP inh, PAFAH1B3 FP inh, Apaf1 inhib, PAFAH1B2 inh)
COC(=O)C1=C(c2c(C)noc2C)C[C@@H]2CC[C@H]1N2C(=O)NCc1ccc(C(F)(F)F)cc1	PAFAH1B2 inh 24
O=P(Oc1ccccc1)(Oc1ccccc1)C(Nc1ccccc1)c1ccccc1 (stereo not drawn)	none
C[C@]12CCC3C(CC[C@H]4C[C@H](O)CC[C@]34C)C1CCC2=O (stereo partly drawn)	none
O=C(COC(=O)Cc1ccccc1)NNC(=O)c1ccc([N+](=O)[O-])cc1	pPAFAH FP inh 28
O=C1CN=C(c2ccccc2)c2ccccc2N1Cc1ccc(C(F)(F)F)cc1	PAFAH1B2 inh 59
COC(=O)C1=C(c2ccc(F)cc2OCc2ccccc2)C[C@@H]2CC[C@H]1N2C(=O)N1CCC(O)CC1	none
CCN(CC)c1ccc(N=Cc2c(O)n(-c3ccc(Cl)cc3)c(=O)[nH]c2=O)cc1	none
N#C/C(=C(/O)c1ccc(S(=O)(=O)N(CCCl)CCCl)cc1)c1nc2ccccc2[nH]1	none
CN(C)[C@@H]1C(=O)C(C(N)=O)=C(O)[C@@]2(O)C(=O)C3=C(O)c4c(O)cccc4[C@@](C)(O)[C@H]3C[C@@H]12	pPAFAH FP inh 73 (no result: PAFAH2 FP inh, PAFAH1B3 FP inh, PAFAH1B2 inh)
C=C1C(O)[C@@H]2O[C@]3(CC[C@H](/C=C/C(C)[C@@H]4CC(C)=CC5(O[C@H](C[C@@](C)(O)C(=O)O)CCC5O)O4)O3)CC[C@H]2O[C@@H]1C(O)CC(C)[C@H]1OC2(CCCCO2)CCC1C (stereo partly drawn)	none (no result: PAFAH2 FP inh, PAFAH1B3 FP inh, PAFAH1B2 inh)
CC(=O)O[C@@H]1/C=C/[C@](C)(O)C[C@@H](C)C/C=C/[C@H]2[C@@H]3O[C@]3(C)[C@@H](C)[C@H]3[C@H](Cc4ccccc4)NC(=O)[C@@]312	none (no result: PAFAH2 FP inh, PAFAH1B3 FP inh, PAFAH1B2 inh)
O=C1NC(=S)SC1=Cc1ccc(N(CCCl)CCCl)cc1	PAFAH1B2 inh 28 (no result: pPAFAH FP inh, Apaf1 inhib)
CCCCN1C(=O)/C(=C\c2ccco2)C(=O)N(CCc2ccccc2)C1=O	pPAFAH FP inh 29
O=c1cc(C(F)(F)F)c2cc3c4c(c2o1)CCCN4CCC3	pPAFAH FP inh 26
C[C@]12C[C@H](O)[C@@H](O)CC1=CCC1C2CC[C@@]2(C)C1CC[C@@H]2O (stereo partly drawn)	none
COc1ccc2c(C)c(CCC(=O)N3C[C@H]4C[C@@H](C3)c3cccc(=O)n3C4)c(=O)oc2c1	none
CC1CN1P(=O)(Oc1ccccc1)N1CC1C (stereo not drawn)	none (no result: pPAFAH FP inh, Apaf1 inhib)
COC(=O)C1=C(c2cccc(OCc3ccccc3)c2)C[C@@H]2CC[C@H]1N2C(=O)NCc1ccc2[nH]ccc2c1	none
CC(=O)OC1C=CC2[C@H]3Cc4ccc(O)c5c4[C@@]2(CCN3C)C1O5 (stereo partly drawn)	none
CCOc1ccccc1CN1C2CCC1CC(c1ccc(C)cc1)C2 (stereo not drawn)	none
CC[C@@H]1C=CC=CC[C@H](C)[C@@H](O)[C@@H](C)C(=O)[C@H](C)[C@@H](O)[C@H](C)C(=O)[C@H](C)[C@@H](O)[C@H](C)C=CC(=O)O[C@H]2[C@@H](C)[C@@H](CC1)O[C@@]1(CC[C@@H](C)[C@@H](C[C@H](C)O)O1)[C@@H]2C	none (no result: PAFAH2 FP inh, PAFAH1B3 FP inh, PAFAH1B2 inh)
C=C[C@@H]1C[C@@]1(C)[C@@H](NP(=O)(c1ccccc1)c1ccccc1)c1ccccc1	PAFAH1B2 inh 41
Cc1oc(-c2ccccc2Cl)nc1CN1C(=O)CN=C(c2ccccc2)c2ccccc21	none
Cc1c(C(=O)O)cc(-c2ccccc2)n1Cc1ccccc1	PAFAH1B2 inh 28
NP(=O)(OCCCc1ccccc1)Oc1ccccc1Cl (stereo not drawn)	PAFAH2 FP inh 67, PAFAH1B3 FP inh 45, PAFAH1B2 inh 92
O=[N+]([O-])c1cccc(C2N3CCCN23)c1 (stereo not drawn)	none
CCN(CC)c1ccc(N=Cc2c(O)n(-c3ccc(OC)cc3)c(=O)[nH]c2=O)cc1	pPAFAH FP inh 25
Cc1ccc(-c2nn(Cc3ccccc3)cc2C(=O)O)cc1	none
O=C(O)c1cccc2c1NC(c1cccc([N+](=O)[O-])c1)C1CC(Sc3ccccc3[N+](=O)[O-])C(Cl)C21 (stereo not drawn)	PAFAH2 FP inh 37 (no result: pPAFAH FP inh)
CC(C)CCOP(N)(=O)Oc1ccccc1Cl (stereo not drawn)	PAFAH1B3 FP inh 26, PAFAH1B2 inh 85
COc1ccc2c(c1O)C13CCN(C)C(C2)C1CCC(=O)C3 (stereo not drawn)	none (no result: PAFAH2 FP inh, PAFAH1B3 FP inh, PAFAH1B2 inh)
CCc1cc(=O)oc2c(C)c(OCC(=O)N3C[C@H]4C[C@@H](C3)c3cccc(=O)n3C4)ccc12	none
COC1CCC(OC2CC(C3(C)CCC4(CC(O)C(C)C(C(C)/C=C(\C)C(=O)C(C)CC(C)C(=O)O)O4)O3)OC3(OC(C4OC(O)(CO)C(C)CC4C)CC3C)C2C)OC1C (stereo not drawn)	none (no result: pPAFAH FP inh, Apaf1 inhib)
O=C(O)c1c[nH]c2ccc(S(=O)(=O)N(CCCl)CCCl)cc12	PAFAH1B2 inh 37
O=C1NC(=O)N(Cc2ccccc2)C(=O)/C1=C\c1ccco1	none
NP(=O)(OCCCc1ccccc1)Oc1ccc(Cl)cc1 (stereo not drawn)	PAFAH1B2 inh 95
Cn1c(O)c(C(=Nc2ccccc2)SCc2ccc(Cl)cc2)c(=O)n(C)c1=O	PAFAH1B2 inh 26
